# High-throughput results: PubChem BioAssay, several laboratories
# EBI2 antag – EBI2 receptor antagonists, beta-arrestin recruitment, primary screen, cell-based, luminescence, 7a,25-OHC stimulation, uHTS; 7a,25-OHC stimulated; inhibition, % at 5 µM; G-protein coupled receptor 183 (Homo sapiens), P32249; AID 651636, 2012; 360,000 tested, 0.81% active; in the data active = inhibition above about 38%;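 note: enzyme fragment complementation signal reports receptor beta-arrestin coupling in cells; 0% = agonist plus DMSO wells and 100% = wells without agonist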
# APJ antag – antagonists of human apelin receptor APJ, primary screen, CHO-K1 cells, beta-arrestin complementation, luminescence; P35414; inhibition, % at 20 µM; 330,000 tested, 0.32% active;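 active = inhibition above about 40% at 20 µM, limit read from the data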;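 note: cells challenged with 10 nM apelin-13 agonist together with compound; plate controls were apelin-13 plus DMSO wells for no effect and DMSO wells lacking apelin-13 for full effect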
# Target sequence (P35414 whole entry, looked up): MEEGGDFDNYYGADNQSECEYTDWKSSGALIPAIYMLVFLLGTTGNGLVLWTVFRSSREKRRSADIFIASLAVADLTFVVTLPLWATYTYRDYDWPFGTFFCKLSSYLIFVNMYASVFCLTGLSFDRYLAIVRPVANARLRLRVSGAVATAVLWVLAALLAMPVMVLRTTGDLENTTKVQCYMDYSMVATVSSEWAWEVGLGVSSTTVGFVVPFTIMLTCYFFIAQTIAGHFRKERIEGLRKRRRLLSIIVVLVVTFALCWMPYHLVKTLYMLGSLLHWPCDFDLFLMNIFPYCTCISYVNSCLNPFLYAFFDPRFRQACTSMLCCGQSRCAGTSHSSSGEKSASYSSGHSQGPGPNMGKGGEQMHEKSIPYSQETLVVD
# HTR2A ag – mouse Htr2a agonists via beta-arrestin recruitment, primary screen, cell-based, luminescence | 5-hydroxytryptamine receptor 2A (Mus musculus), P35363 | CHO-K1 mHTR2A beta-arrestin complementation; percent of 30 µM serotonin response | activation, % at 7.6 µM | 360,000 tested, 0.66% active | AID 624169, 2012;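 active = activation above a run cutoff, the mean activation of all tested compounds plus 3 SD, cut at about 14% in these data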;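 note: 0% = plate median of compound wells and 100% = 30 µM serotonin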
# CXCR6 inh – CXCR6 receptor inhibitors, primary screen, cell-based, beta-arrestin, luminescence, CHO-K1 PathHunter, 1536-well; inhibition, % at 20 µM; 360,000 tested, 0.36% active; AID 602244, 2012; in the data active = inhibition above about 34%, passing the limit was not always enough;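 note: antagonist mode with CXCL16 agonist at 10 nM final; 0% = 10 nM CXCL16 with DMSO and 100% = unstimulated wells without agonist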
# CCR6 antagonist – CCR6 receptor antagonists, primary screen, cell-based, CHO-K1, luminescence, beta-arrestin, uHTS; C-C chemokine receptor type 6 (Homo sapiens), P51684; CHO-K1 CCR6 PathHunter beta-arrestin, CCL20-stimulated; inhibition, % at 20 µM; 340,000 tested, 0.49% active; AID 493098, 2011;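 active = compounds whose inhibition of the agonist-driven luminescence signal at 20 µM reaches about 50%, limit read from the data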;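 note: cells stimulated with CCL20 at 14 nM final; plate controls were DMSO with CCL20 for no effect and DMSO without agonist for full effect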
# APJ ag – agonists of human apelin receptor APJ, primary screen, CHO-K1 cells, PathHunter beta-arrestin, luminescence. 0% DMSO wells, 100% apelin. activation, % at 20 µM. 330,000 tested, 0.11% active. AID 2520, 2010;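 active = activation more than six SD over the plate average, tested at 20 µM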;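 note: 0% = DMSO alone and 100% = apelin-13 at 10 nM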
#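 system = engineered CHO-K1 APJ arrestin reporter cells | input = 1000 cells per well | timing = overnight seeding, 90 min compound at 25 °C, 1 h detection | measured by = enzyme-fragment complementation luminescence | read-out = beta-arrestin recruitment to APJ as agonist activity, luminescent signal | control set = negative DMSO alone, positive Apelin-13 at 10 nM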
# CXCR6 antag conf – CXCR6 receptor antagonists, confirmation, cell-based, single concentration, beta-arrestin, luminescence; shares compounds with CXCR6 inh; CHO-K1 CXCR6 PathHunter beta-arrestin; inhibition, % at 20 µM; 700 tested, 65% active; AID 602409, 2012;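 active = mean inhibition over four retests above 40%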;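 note: receptor stimulated with 10 nM CXCL16 agonist; beta-galactosidase fragment complementation upon beta-arrestin recruitment to receptor; plate controls were CXCL16 plus DMSO for no effect and DMSO without CXCL16 for full effect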
# * marks the source's active call; other numbers are inactive results; · = no result shown. This is a sample that favours compounds with a hit; in the whole collection about 2.1% have one here.
SMILES,EBI2 antag,APJ antag,HTR2A ag,CXCR6 inh,CCR6 antagonist,APJ ag,CXCR6 antag conf
FC(F)Oc1ccccc1/C=N/n1cnc2ccccc21,-1,-3,6,50*,0,-4,8
Cc1ccc(C(=O)NC(=S)Nc2ccc(NC(=O)c3cccs3)cc2)cc1[N+](=O)[O-],2,20,4,28*,50*,-5,24
CCOc1ccc(NC(=O)COC(=O)CCN2C(=O)C3CC=CCC3C2=O)cc1OCC (stereo not drawn),-9,-2,-3,0,7,-2,·
Cn1nc([N+](=O)[O-])nc1Sc1cccc2cccnc12,-6,-4,1,44*,38,-2,41*
Nc1cccc2c1C(=O)N(C(=O)/C=C/c1cccc(F)c1)C2=O,0,20,7,50*,53*,1,45*
O=C1C2C3C=CC(C4CC34)C2C(=O)N1Cc1ccco1 (stereo not drawn),-3,-5,4,0,-1,-2,·
NC1=C(Cl)C(=O)c2ccc(S(N)(=O)=O)cc2C1=O,-24,·,6,11,31,·,·
COCC1CCCCN1C(=O)c1ccc2oc(CCc3ccccc3)nc2c1 (stereo not drawn),0,2,-5,37*,3,-4,22
O=C(c1ccc(Br)s1)N1CCN(c2ncccn2)CC1,-5,-9,0,41*,6,-5,3
CC(Sc1nnc(-c2cccnc2)n1C)C(=O)N1CCOCC1 (stereo not drawn),0,-9,0,-11,10,-4,·
Cc1cc(C)c2cc(N)c(Cl)nc2n1,-6,·,-1,2,·,·,·
COc1ccc(-n2c(=O)[nH]cc(C(=O)Nc3ccc4c(c3)OCCO4)c2=O)cc1OC,0,0,5,-11,10,9,·
C[n+]1ccc(/C=N/Nc2nc(Cl)c(C#N)c(Cl)c2Cl)cc1,0,37,-4,42*,56*,-6,52*
O=C(C(=Cc1ccc(F)cc1)C(=O)c1ccccc1)c1ccccc1,25,·,-8,42*,·,·,58*
CCc1ccccc1OCC(=O)Nc1nc(-c2cccnc2)cs1,-10,17,-7,51*,76*,-4,64*
CC(NC(=O)CN1C(=O)NC2(CCCC2)C1=O)c1ccc(Cl)cc1Cl (stereo not drawn),7,14,-5,9,9,-6,·
COc1cccc(C(=O)NC(=S)N2CCN(c3ccc(C(F)(F)F)cc3[N+](=O)[O-])CC2)c1,-2,12,-1,48*,·,-2,49*
c1ccc(-c2nccc(-c3ccco3)n2)nc1,1,3,5,1,1,-1,·
Cc1cccc(NC(=O)CCc2ccc(N3C(N)=NC(N)=NC3(C)C)cc2)c1,-4,·,-3,2,·,·,·
C[C@@H]1CC=C[C@@H]2[C@H]1C(=O)N(Cc1ccccc1)[C@H]2c1ccccc1Br,20,·,5,35*,7,·,5
COc1ccc([C@H]2CC(=O)C=C(c3cc(C(F)(F)F)cc(C(F)(F)F)c3)C2)cc1,35,2,-3,2,1,-3,·
O=[N+]([O-])c1cc2no[n+]([O-])c2cc1N1CCCCC1,-30,·,-7,100*,106*,·,93*
CC1=C(C(=O)N2CCOCC2)CC(CC(=O)NCc2cccc3ccccc23)C(=O)N1CCCN1CCCC1=O (stereo not drawn),-9,·,2,1,·,·,·
CCc1nnc(NS(=O)(=O)c2ccc(Nc3ccc([N+](=O)[O-])c4nonc34)cc2)s1,9,65*,-10,48*,73*,-9,42*
